Reference: ChEMBL document CHEMBL4431364, “Discovery and synthetic optimization of a novel scaffold for hydrophobic tunnel-targeted autotaxin inhibition” (Bioorg Med Chem, 2016)

Legend:
[1] = target: T1, Autotaxin (Homo sapiens, UniProt Q13822); assay: Inhibition of C-terminal FLAG tagged human recombinant ATX expressed in insect sf9 cells at 10 uM using FS-3 as substrate measured every 2 mins for 60 mins by FRET assay
In short: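 10 μM compound with 10 nM human FLAG-fusion ATX in pH 8.0 Tris buffer (30 μM BSA, 1 mM CaCl2, 1 mM MgCl2, 5 mM KCl, 140 mM NaCl) and 1 μM FS-3. Fluorescence at ex 485/em 520 nm read every 2 min for 60 min at 37 °C. Normalized to no-ATX (0%) and ATX without compound (100%). Triplicate.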

[2] = target: T1, Autotaxin; assay: Inhibition of C-terminal FLAG tagged human recombinant ATX expressed in insect sf9 cells at 10 uM using pNP-TMP as substrate measured every 2 mins for 60 mins by absorbance

Row | SMILES | inhibition [1] | inhibition [2]
1 | Clc1ccc(Cl)c2c1CC(N1CCN(c3ncccn3)CC1)S2 (stereo not drawn) | 9.03% | –
2 | CN(C)CCCCN(CCCN(C)C)Cc1cccc2ccccc12 | 36.2% | –
3 | Cc1cc(C(F)(F)F)nc2sc3c(c12)NC(c1c(Br)cnn1C)NC3=O (stereo not drawn) | -1.36% | –
4 | CCC(C)c1ccc(OCC(=O)Nc2cc(OC)c(OC)cc2C(=O)O)cc1 (stereo not drawn) | -8.29% | –
5 | CC(C)/C=C/C(=O)N1CCN(C(=O)C2CCC3C4CC=C5CC(O)CCC5(C)C4CCC23C)CC1 (stereo not drawn) | 13.3% | –
6 | O=C(O)c1ccc(N2CCN(C(=O)COc3ccc(F)cc3)CC2)cc1 | 0.9% | -6.5%
7 | Cn1ncc(Cl)c1C(=O)NC1CCC(C(C)(C)C)CC1 (stereo not drawn) | 15% | –
8 | O=C(O)c1ccc(N2CCN(C(=O)COc3cccc(F)c3)CC2)cc1 | 32.3% | –
9 | O=C(O)c1ccc(N2CCN(C(=O)COc3cccc(C(F)(F)F)c3)CC2)cc1 | 43% | –
10 | CC(C)COc1cnc(SSc2ncc(OCC(C)C)cn2)nc1 | 20.6% | –
11 | O=C(c1ccco1)N1CCN(C(=O)C2CCCN2C(=O)CC2C=CCC2)CC1 (stereo not drawn) | 5.7% | –
12 | Cc1ccc(SCC(=O)Nc2ccc(C(=O)NC(C)(C)C)cc2)cc1 | 8.67% | –
13 | COc1ccc(C2OCC3OC(OC)C(O)C(O)C3O2)cc1OCc1ccccc1 (stereo not drawn) | -4.83% | –
14 | O=C(O)c1ccc(N2CCN(C(=O)COc3cc(Cl)cc(Cl)c3)CC2)cc1 | 46.7% | 27.8%
15 | COc1cc(C(=O)Nc2ccc(C(C)=O)cc2)c(Br)c(OC)c1OC | 16.9% | –
16 | O=S(=O)(c1cc(-c2ccon2)cs1)N1CCN(Cc2ccc3c(c2)OCO3)CC1 | 13.4% | –
17 | Cc1c(Cl)c(-c2nnc(NCC(C)C)s2)nn1C | 7.92% | –
18 | O=C(Nc1ccccc1)N1CC(O)C(N2CCN(Cc3ccccc3)CC2)C1 (stereo not drawn) | 2.55% | –
19 | Cc1oc(C(C)(C)C)cc1C(=O)NCCNC(=O)c1cc(C(C)(C)C)oc1C | 7.68% | –
20 | C=C(C)c1cccc(C(C)(C)NC(=O)N2CCN(C(=O)OCC)CC2)c1 | 10.5% | –
21 | Cc1cc(C(=O)CSc2ccc(Cl)cc2)cc(C)c1OC(=O)N(C)C | 6.06% | –
22 | COc1ccc(/C=N/c2cc(C)ccc2C)cc1OC | -2.55% | –
23 | CC(C)(C)CN(Cc1cccc(CN)c1)C(=O)c1ccc(-c2ccccc2)nc1 | 32.5% | –
24 | COc1ccc2oc(C(=O)NCCNC(=O)C3C(C=C(C)C)C3(C)C)cc2c1 (stereo not drawn) | 25.5% | –

Row | SMILES | inhibition [1] | inhibition [2]
25 | CCc1nc(C)cc(NCC(=O)C2(O)CC3(C)CCC4C5C=CC(=O)C=C5CCC45C3C25)c1O (stereo not drawn) | 17.5% | –
26 | Cc1cc(C)c(C)c(S(=O)(=O)N2CCN(c3ncnc4sc(C)c(C)c34)CC2)c1C | 19.8% | –
27 | CON1CC/C(=C\c2cc(C(C)(C)C)c3c(c2)C(C)(C)CO3)C1=O | 30.3% | –
28 | O=C(O)c1ccccc1N1CCN(C(=O)COc2ccccc2C(F)(F)F)CC1 | 17.3% | 4.6%
29 | O=C(O)c1ccc(N2CCN(C(=O)COc3ccccc3C(F)(F)F)CC2)cc1 | 10.9% | -0.8%
30 | CCN1CCN(c2cc(C)c3ccc(Cl)cc3n2)CC1 | 14.2% | –
31 | Cc1cc(NC(=O)CSc2nc3sc4c(c3c(=O)[nH]2)CCC(C(C)(C)C)C4)no1 (stereo not drawn) | 15.4% | –
32 | O=S(=O)(c1ccc(OC(F)(F)F)cc1)N1CCC(N2CCN(c3ccccc3F)CC2)CC1 | 8.43% | –
33 | COc1ccc(/C(N)=N/OC(=O)COc2ccc(C(C)(C)C)cc2Br)cc1OC | 6.68% | –
34 | COc1ccccc1N1CCN(/N=C(\C)c2ccc3ccccc3c2)CC1 | -0.74% | –
35 | COC(CNCc1cc(Cl)c(CNCC(OC)OC)cc1Cl)OC | 18.6% | –
36 | CC(C)(C)CN(Cc1cccc(CN)c1)C(=O)c1ccc(-c2ccc(F)cc2)nc1 | 19.8 to 42.8% | –
37 | Cc1cc(NC(=O)CSc2nc3sc4c(c3c(=O)[nH]2)CCC(C)C4)no1 (stereo not drawn) | 11% | –
38 | CCCCCCCCCCCC[N+](C)(C)CC(O)C(O)C(O)C(O)CO (stereo not drawn) | 36.7% | –
39 | CC[n+]1c(Cc2nn3c(C)cc(C)nc3[n+]2CC)nn2c(C)cc(C)nc21 | 2.48% | –
40 | Cn1cc(Cl)c(C2NN=C(SCC(=O)Nc3ccc(C(C)(C)C)cc3)S2)n1 (stereo not drawn) | 43.4% | –
41 | O=C(O)c1ccc(N2CCN(C(=O)COc3ccc(Cl)cc3Cl)CC2)cc1 | 23.9% | 9.7%
42 | Cn1ncc2c1ncn1nc(-c3ccc(Cn4cc(Cl)cn4)o3)nc21 | -1.86% | –
43 | O=C(O)c1ccccc1N1CCN(C(=O)COc2cccc(C(F)(F)F)c2)CC1 | 41.3% | -3.5%
44 | CCc1ccc2c(c1)c1nnc(SCC(=O)Nc3nnc(C(C)C)s3)nc1n2C | 21.7% | –
45 | CCOC(=O)c1c(C)[nH]c(C(=O)OCC(=O)NCc2ccco2)c1C | 15.6% | –
46 | CCCCOc1ccc(S(=O)(=O)N2CC(NCc3ccco3)CC2C(=O)CNO)cc1 (stereo not drawn) | 38% | –
47 | CCCCOCCCNc1cc(-c2cccc(C)c2)ncn1 | 9.16% | –
48 | CCCCC(CC)C(=O)Nc1nnc(C2CCCCC2)s1 (stereo not drawn) | 7.68% | –

Second part, the compound after the results:

Row | inhibition [1] | inhibition [2] | SMILES
49 | 9.17% | – | CSc1cccc2c(C)cc(N3CCN(c4ccc(F)cc4)CC3)nc12
50 | 0.32% | – | COc1ccc(C(=O)Oc2c(Br)cc(Br)c3cccnc23)cc1
51 | 6.06% | – | CCCC#CC(=O)NCC(=O)Nc1ccc2c3c(cccc13)-c1ccccc1-2
52 | 46.4% | – | Cc1ccc2cc(C#N)c(N3CCCN(C(=O)c4ccc(F)cc4F)CC3)nc2c1
53 | 13.4% | – | Cc1ccc2cc3c(nc2c1)sc1c(SCC(=O)NCc2ccco2)ncnc13
54 | -2.35% | – | COC(=O)c1sc(NC(=O)c2cc(C)ccc2Cl)c(C#N)c1C
55 | 1.44% | – | Cc1nn(-c2ccccc2)c(O)c1/N=C1\C(=O)N(C)c2ccc(Br)cc21
56 | 25.6% | – | O=C(CCCc1ccc([N+](=O)[O-])cc1)N1CCN(c2ccccc2F)CC1
57 | 39.5% | 18.2% | O=C(COc1cccc(F)c1)N1CCN(c2ccccc2[N+](=O)[O-])CC1
58 | 6.54% | – | Cc1c(Br)cc(C(=O)OCC(=O)c2ccccc2)c(C)c1C
59 | 46.4% | – | C=C(Br)C(=O)N1CCN(C(=O)CCSc2ccc3ccccc3c2)CC1
60 | 5.82% | – | O=c1/c(=C/C=C/c2ccc([N+](=O)[O-])o2)sc2nc3ccccc3n12
61 | 4.63% | – | Cc1cc(OCC(=O)Nc2ccc(-c3nc4ncccc4o3)cc2)ccc1Cl
62 | 12.1% | 1.7% | O=C(O)c1ccccc1N1CCN(C(=O)COc2ccccc2Cl)CC1
63 | 35.1% | – | CCc1cc2c(cc(C(=O)NCCc3ccc(OC)c(OC)c3)n2C)s1
64 | 10.7% | – | CC(C)(C)c1ccc(NC(=O)COC(=O)c2ccc([N+](=O)[O-])s2)cc1
65 | 12.1% | – | CC(C)c1ccc(NC(=O)c2cc([N+](=O)[O-])ccc2Cl)cc1
66 | 42% | 11.5% | O=C(O)c1cccc(N2CCN(C(=O)COc3ccccc3Cl)CC2)c1
67 | 34.7% | – | CCc1ccc(OCC(=O)Nc2ccc(-c3nc4ccccc4o3)cc2)cc1
68 | -3.35% | – | CCOc1ccc(N2C(=O)/C(=C3\C(=O)Nc4ccc(Br)cc43)SC2=S)cc1
69 | -0.99% | – | Cn1ncc2c(Cl)nc(-c3cc4cc([N+](=O)[O-])ccc4o3)nc21
70 | -0.74% | – | O=C1N=C(Nc2ccccc2)SC1Cc1ccc(-c2cccc(Br)c2)o1 (stereo not drawn)
71 | 27.6% | 7.3% | O=C(O)c1ccc(N2CCN(C(=O)COc3ccccc3Cl)CC2)cc1
72 | -5.5% | -4.8% | O=C(O)c1ccccc1N1CCN(C(=O)COc2cccc(F)c2)CC1

Row | inhibition [1] | inhibition [2] | SMILES
73 | -7.6% | -5.7% | O=C(O)c1ccccc1N1CCN(C(=O)COc2ccccc2F)CC1
74 | 15.2% | – | O=C(COc1ccccc1F)N1CCN(c2cccc([N+](=O)[O-])c2)CC1
75 | 46.1% | – | O=C(COc1ccccc1Cl)N1CCN(c2ccc([N+](=O)[O-])cc2)CC1
76 | 25.6% | -1.8% | O=C(COc1ccccc1F)N1CCN(c2ccccc2[N+](=O)[O-])CC1
77 | 41.9% | 4.9% | O=C(COc1ccccc1Cl)N1CCN(c2cccc([N+](=O)[O-])c2)CC1
78 | 42.7% | 24.9% | O=C(COc1cccc(Cl)c1)N1CCN(c2ccccc2[N+](=O)[O-])CC1
79 | 27.6% | -7.9% | O=C(O)c1ccccc1N1CCN(C(=O)COc2ccc(Cl)cc2Cl)CC1
80 | 10.8% | 10.9% | O=C(O)c1cccc(N2CCN(C(=O)COc3ccccc3F)CC2)c1
81 | 11.5% | -7.2% | O=C(O)c1ccccc1N1CCN(C(=O)COc2ccc(F)cc2)CC1
82 | 3.59% | – | N#C/C(=C\c1ccc(-c2cc([N+](=O)[O-])ccc2Cl)o1)C(=O)Nc1ccccc1C(=O)O
83 | 48.1% | 8.9% | O=C(COc1ccc(F)cc1)N1CCN(c2cccc([N+](=O)[O-])c2)CC1
84 | 6.1% | – | O=C(O)c1ccc(N2CCN(C(=O)COc3ccccc3F)CC2)cc1
85 | 4.83% | – | COc1ccc(N2C(=O)/C(=C/c3ccc(O)c([N+](=O)[O-])c3)SC2=S)cc1
86 | 32.8% | – | CC(C)CC1C(=O)NC(C)CN1C(=O)c1ccc(-c2ccccc2)cc1 (stereo not drawn)
87 | 47.1% | 18.7% | O=C(COc1ccccc1Cl)N1CCN(c2ccccc2[N+](=O)[O-])CC1
88 | 35.2% | – | O=C(COc1ccccc1F)N1CCN(c2ccc([N+](=O)[O-])cc2)CC1
89 | -2.48% | – | Cc1nc(N2CCN(c3ccccc3F)CC2)c2c(C)c(C)sc2n1
90 | 24.4% | -3.3% | O=C(O)c1ccccc1N1CCN(C(=O)COc2cccc(Cl)c2)CC1
91 | 10.5% | – | CC1=NC(c2cccc(C)c2)C(O)=C1/C=C1/C(=O)N(c2ccc(C)cc2C)N=C1C (stereo not drawn)
92 | 4.09% | – | CCOc1ccc(N2C(=O)/C(=C\c3sccc3C)C(C(=O)OC)=C2C)cc1
93 | 42.4% | 19.9% | O=C(COc1ccc(F)cc1)N1CCN(c2ccccc2[N+](=O)[O-])CC1
94 | 40.8% | – | Cc1ccccc1Nc1nc(C2(C)CC3(CC(COCC(C)C)OC3=O)C(=O)O2)cs1 (stereo not drawn)
95 | 49.2% | 35.4% | O=C(COc1cccc(C(F)(F)F)c1)N1CCN(c2ccccc2[N+](=O)[O-])CC1
